From the EternaBench riboswitch data

Test system: MS2 coat protein
Assay: apparent Kd, MS2 coat protein; higher = weaker binding; RNA-MaP array
Procedure, shortened: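 Designed RNAs were transcribed in place on an Illumina sequencing chip from sequenced DNA templates. At room temperature and with or without input ligand, they were incubated with fluorescently labeled MS2 coat protein from 1.5 nM to 3 μM, for 0.8–1.5 h at the lowest and 10–20 min at the highest concentrations. Apparent Kd is the median of the binding-curve fits made per cluster, with designs measured on fewer than 10 clusters excluded.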

[1] = designed as: OFF switch for flavin mononucleotide, no ligand
[2] = ligand present: flavin mononucleotide, designed as: OFF switch for flavin mononucleotide
[3] = designed as: OFF switch for tryptophan, no ligand
[4] = ligand present: tryptophan, designed as: OFF switch for tryptophan
[5] = designed as: OFF switch for theophylline, no ligand
[6] = ligand present: theophylline, designed as: OFF switch for theophylline
[7] = designed as: ON switch for flavin mononucleotide, no ligand
[8] = ligand present: flavin mononucleotide, designed as: ON switch for flavin mononucleotide
[9] = designed as: ON switch for theophylline, no ligand
[10] = ligand present: theophylline, designed as: ON switch for theophylline

Sequence | apparent Kd [1] | apparent Kd [2] | apparent Kd [7] | also measured
AUUAGACAAGGAUAUACAAGUCGUAUCGGCGCUGGGUGUAUACAUGAGGAUCACCCAUGUAGAAGGUGUGCUAU | 101 nM | 190 nM |  | 
UCUAUACAUGAGGAUCACCCAUGUCAGGAUAUAAGCACCGGGCGAUUGUCACGCGGCCUUAGAAGGGACAGGAA | 17.4 nM | 28.8 nM |  | 
GCUCAUUGCGAGGAUAUUGGAAGAGUGUAAACUCAAGAAGGCGCAACAUGAGGAUCACCCAUGUGAACCCAAAU | 7.91 nM | 14 nM |  | 
GUGAAGUUAGUGAGCGUUAGUCAAGCCAAACGAGGACCGGUACGGCCGCCACUCGCGCAUCGACAUGAGGAUCACCCAUGUGCCG |  |  |  | apparent Kd [3]: 14.6 nM; apparent Kd [4]: 17.7 nM
GCUGUAAAGGAGAAGGUGAAUCGUAAGCUUGGUCAAGGAUAUCCGACUGGACAUGGCUGCAGACAUGAGGAUCACCCAUGUGCG | 237 nM | 113 nM |  | 
UGUACAUGAGGAUCACCCAUGUUUGUAUCUUUAUCCGCGCGCAGAAGGUAGCCCAUGGAGACAGCUAAGGAUAUGCGUCACAUA | 21.5 nM | 8.83 nM |  | 
CGAUGCGCAUUAUCCCACUGGUAUGAGUCUCGAGGACCGGUACGGCCGCCACUCGCUACCGUACAUGAGGAUCACCCAUGUAUUA |  |  |  | apparent Kd [3]: 28 nM; apparent Kd [4]: 45.9 nM
UAACCACCGCAGGAUAUGCUAUGUUCAGUGUCUGCAGAAGGGCGUACAUGAGGAUCACCCAUGUAGUGACCUCA | 95.2 nM | 110 nM |  | 
CGAGUCUAGGAGAAGGCAUACAUGAGGAUCACCCAUGUCAAAGGGCACGUAACGAUAAUCCACCAUGAGGAUAUCCUGUUUAGA | 26.3 nM | 21.7 nM |  | 
CGUGUAGGGUAGGAUAUUCGAACACCACAAGGAGAAGAAGGACCUACAUGAGGAUCACCCAUGUGGUUAAUGGC | 112 nM | 225 nM |  | 
AAGGCUACGACCGAUACCAGUAGACGGCAUUCGUAGGAGAACAUGAGGAUCACCCAUGUCUACCCUUGGCAGCGGAAAAUACACU |  |  |  | apparent Kd [5]: 13.5 nM; apparent Kd [6]: 39.8 nM
GUAGCUGAGUGUGAUACCAGAAACGACGUCCUUUAUCAUAACAUGAGGAUCACCCAUGUCUUCCCUUGGCAGCACUUUUCGGUCU |  |  |  | apparent Kd [5]: 36.9 nM; apparent Kd [6]: 64.8 nM
UCCUUUAGACAUGAGGAUCACCCAUGUAGCCUCACUGUUCGUAGAAGGACACCGCUGUUCAAGCUGUAGGAUAUACGGAGGAUC | 468 nM | 319 nM |  | 
CCGACUCGCGUAGAGGAUAUGUAAUAAAAUACAUGAGGAUCACCCAUGUGAGACCGGGUGUCUCCACAGAAGGCUAUCGUGUCGUA |  |  | 133 nM | 
UAUUGUAUAGGAUAUACAUGAGGAUCACCCAUGUUCGAUGUUUGGAGCCUGCUUCAUAGUAGAAGGAUACGCCC | 16.3 nM | 16.7 nM |  | 
UAUCGAAGGUUUAAGGAUAUCGGCAGGCUCACAUGAGGAUCACCCAUGUCGCGAACAUCGCGCUACGAGAAGGUAAUCUUGAUGCA |  |  | 58.9 nM | apparent Kd [8]: 24.3 nM
UUUGCUACCUAGAAGGCUGACGAGACAUGAGGAUCACCCAUGUUGGAAAUUCUUACGGCAAUGGCAGAGGAUAUAGGACGAAAA | 7.66 nM | 11.3 nM |  | 
AGGUCCGGAGAGAAGGCCGACUUUGUAAUACACGGAGGAUAUCUACCACAUGAGGAUCACCCAUGUCCACACCGCAAGUUGUAA |  |  | 15 nM | apparent Kd [8]: 10.8 nM
CAUGGGCUAAGACAUUAUUCGUAUUUUGAUACCAGAAAAUUGGCGUUCCCUUGGCAGCAAUAUACAUGAGGAUCACCCAUGUCCC |  |  |  | apparent Kd [5]: 80.6 nM; apparent Kd [6]: 93.8 nM
CUCAAACAUGAGGAUCACCCAUGUAAGGAUAUCCGUAAUAAAUUUGGUAAGAGGCGGCGGAGAAGGUACGCAGC | 19.1 nM | 17.9 nM |  | 
GGAUGGGUGGAAGGAUAUGAGCCCAGGACAUGAGGAUCACCCAUGUGUAGUUCAGUCUCUAAUUCUCAGAAGGUCCAGAUUCUA | 18.1 nM | 21.5 nM |  | 
CACGAUACUACAGGAUAUGCCGGUUACCAAUCUGCAGAAGGGUAGAUUAGUCUAACAUGAGGAUCACCCAUGUACCUCUCAUGU | 208 nM | 248 nM |  | 
AUUCAUUGAAACAUGAGGAUCACCCAUGUACACUGGCACUUACAGGAUAUUGAAUAUGGAAGUCGCAAGAAGGGUAACGUGAUC |  |  | 112 nM | apparent Kd [8]: 57 nM
GUGCAGUUAUUAGGAUAUAAGACAUGGGACAUGAGGAUCACCCAUGUCGUAAGAAAUACCGUUGAUUAGAAGGAAUUCCGGCAC |  |  | 1010 nM | apparent Kd [8]: 283 nM
CCUAACCACAAGAAGGAUGAGAUGCGGCAUUUCAUAGGAUAUUGAUCACAUGAGGAUCACCCAUGUUGCCGUAAGGCGCUAGUC |  |  | 321 nM | apparent Kd [8]: 136 nM
UAGAGCUCGCAAGGAUAUAACGCACAGAAACAUGAGGAUCACCCAUGUGGAAAGGAUCAACGUCGUUAGAAGGUGCAGAAAUAU |  |  | 47.4 nM | apparent Kd [8]: 22 nM
CAUGUCAAAGACAUGAGGAUCACCCAUGUAAUCCAAGACGCAAGAAGGGCGUGUUGAACUAACACGCAGGAUAUUGACCCUGUU | 57.5 nM | 73.4 nM |  | 

Sequence | apparent Kd [1] | apparent Kd [2] | apparent Kd [7] | also measured
AAAACUACAGAUACCUUAACAUGAGGAUCACCCAUGUGAGCUGAGGAUAUGUCCACGCUUUAAGGACAGAAGGCAGGAGCAUAG | 25.2 nM | 36.9 nM |  | 
GACGAGAGACAGAAGGCUCGACUGUGGCUACGAGAUCUGAAAACAUGAGGAUCACCCAUGUUUCGAGAGGAUAUGUCGAAUUAU | 129 nM | 397 nM |  | 
UUUUUUUAACAGAAGGACAGACAUAUGAGGGACAUGAGGAUCACCCAUGUGUGCUCGCGUAGGCUGUAGGAUAUGUAGUGCUGG | 11.2 nM | 8.19 nM |  | 
CCAAUAUCUAUAGGAUAUCAAUGACCAAACUGAACAUGAGGAUCACCCAUGUAGUGAGUGACUUAUGAGAAGGAUAGACGUACC |  |  | 104 nM | apparent Kd [8]: 22.9 nM
AUUACAAGCACAGGAUAUAACAGUUGGUUCACAUGAGGAUCACCCAUGUAGCAUUGGGAAGUAGCUUAGAAGGGUGAGGUGGUU |  |  | 183 nM | apparent Kd [8]: 107 nM
AGACAUGAGGAUCACCCAUGUUGCUGUACAGGAGUUAAAGUCUAGGAUAUUGGGUCAGAAAGCGACAAGAAGGAGACACGCCAG |  |  | 11.2 nM | apparent Kd [8]: 8.47 nM
CAUGCUUGCGAGGAUAUAAGGUUCUCCCUGUUCUUAGAAGGCGCAACAUGAGGAUCACCCAUGUUCCUACCGAA | 43 nM | 283 nM |  | 
UUAGGUUAUAAAGUGACAUGAGGAUCACCCAUGUGCUCACAGAGAAGGUUAUACCUACAGGCUAUAAAGGAUAUCUCCUAAAUU | 12.3 nM | 8.73 nM |  | 
UACAAAGAAUAGGAUAUCGAGAGGUAAUUUGGGCGAGAAGGAUUCACAUGAGGAUCACCCAUGUAGGCGGAUCU | 30.7 nM | 40.9 nM |  | 
AGACAUGGCGGAUAGGAUAUGUGGGCGUCUACAUGAGGAUCACCCAUGUUGCUCGGAUGCAAUCUACAGAAGGAUCGACCCAGUGC |  |  | 106 nM | apparent Kd [8]: 16.1 nM
CCUUCAGAUGAGAAGGCCAUCUACGGCUGGACACGGCAGUAACAUGAGGAUCACCCAUGUUUAAUGGAGGAUAUCAACGGAAGC |  |  | 12.3 nM | apparent Kd [8]: 8.94 nM
AGGUUACGUGUGAGGAUAUUAAGAUAUUAAAUUUAUAAGAAGGCACAUGAGGAUCACCCAUGUAUGACUUCCCA | 5.66 nM | 6.77 nM |  | 
ACUGAGUAAGGAUAUCCAUCAUACUAACGACGCGGAAAGAAGGAGAAGGUACAUGAGGAUCACCCAUGUGAAAA | 12.3 nM | 11.1 nM |  | 
GUGGGACAUGAGGAUCACCCAUGUGACGAUACCAGUCAAUUGAUGGACCCUUGGCAGCGUUGGUAUUGCGGGUAGGCGAGAUAAG |  |  |  | apparent Kd [9]: 43.2 nM; apparent Kd [10]: 45.4 nM
ACAUCGAGGCGAGGAUAUAUGACAUGAGGAUCACCCAUGUCUGCGUGAUCGUCGAACAAAUGUUCAUAGAAGGCGCUAGAAAUG | 112 nM | 20.6 nM |  | 
AACGGUUUUUAGAAGGGCGUCAGGGACCUUGGACAUGAGGAUCACCCAUGUGUGCAGACACCUGCGCAGGAUAUAAGUUCUCUA | 12.6 nM | 9.53 nM |  | 
UCGUUGCCAUGAGGAUAUCGUGUCAAGACAGGCAAGUGACCGUACAUGAGGAUCACCCAUGUAAACGAGAAGGCAUAGUCAUGG | 17 nM | 13.9 nM |  | 
AACGGUGCGCGAGGAUAUCACGUACCAAGAGGAUGAGAAGGCGCGCGUACAGGUUGGUGAACAUGAGGAUCACCCAUGUGGUAC | 99.5 nM | 87.2 nM |  | 
CCAUGACAUGAGGAUCACCCAUGUGGGUGCAGACAAGGAUAUAGUAAGAAUAGGAUAGAUCUAGAAGGUGUCAUUA |  |  | 528 nM | apparent Kd [8]: 282 nM
ACUGGUUCGGUUGUCACACAUGAGGAUCACCCAUGUAAGGUAGAGGAUAUCGCUCCGUCCUUCGGCGAGAAGGCUAUUCGACGC | 13 nM | 10.3 nM |  | 
GCUCACAUGAGGAUCACCCAUGUCACGAGGUGAUGAUGAACAAGAAGGAAACUCAUAUGAUCAGUUUAGGAUAUUGCCCAGCGA | 791 nM | 460 nM |  | 
GUCAUCUGUUUAGGAUAUGCGGUAGACACCGGGCGAGAAACAUGAGGAUCACCCAUGUUCGGAUUGCAGAAGGAAACGGCAAUA |  |  | 13.6 nM | apparent Kd [8]: 17 nM
UCAAUUGAGGUCAAGGAUAUCUAGAAACAGACAUGAGGAUCACCCAUGUGCACAGCAUAAACGAGAGAGAAGGUGAGGCAUAUUGA |  |  | 42.7 nM | apparent Kd [8]: 26.5 nM
CUGGUUGCCGGUUGCGACACAUGAGGAUCACCCAUGUAUACCGAGGAUAUGUGGAGCUGUAGAUGACAGAAGGCGGUGAGUAUC |  |  | 53.7 nM | apparent Kd [8]: 38.1 nM
GGGCGACUGCAAGGAUAUCUCGAAGUGAGUGGCAGAGAAGGUGCACGUACAUGAGGAUCACCCAUGUGAACUUAUUGGUCAAGG | 25.2 nM | 21.9 nM |  | 
CAACUGGCAGAGGAUACCAGAUCAUUUAGAAACAUGAGGAUCACCCAUGUCGUAAGGAUAAUCCCUUGGCAGCCUAUCCGCCUCG |  |  |  | apparent Kd [9]: 13.2 nM; apparent Kd [10]: 10.8 nM
AUUUCAUGUGUAGGAUAUCGCAUUCAGAACUAGCCAUCCACAUGAGGAUCACCCAUGUGUGCGGGCGAGAAGGACACGAGGGCA |  |  | 9.72 nM | apparent Kd [8]: 7.55 nM
